Laboratory results: ChEMBL document CHEMBL1129519, “Optimal recognition of neutral endopeptidase and angiotensin-converting enzyme active sites by mercaptoacyldipeptides as a means to design potent dual inhibitors” (J Med Chem, 1996)

Key:
[1] = target: T1, Angiotensin-converting enzyme (Rattus norvegicus, UniProt P47820); test: Inhibitory activity against angiotensin I converting enzyme
T1 sequence (P47820 whole entry): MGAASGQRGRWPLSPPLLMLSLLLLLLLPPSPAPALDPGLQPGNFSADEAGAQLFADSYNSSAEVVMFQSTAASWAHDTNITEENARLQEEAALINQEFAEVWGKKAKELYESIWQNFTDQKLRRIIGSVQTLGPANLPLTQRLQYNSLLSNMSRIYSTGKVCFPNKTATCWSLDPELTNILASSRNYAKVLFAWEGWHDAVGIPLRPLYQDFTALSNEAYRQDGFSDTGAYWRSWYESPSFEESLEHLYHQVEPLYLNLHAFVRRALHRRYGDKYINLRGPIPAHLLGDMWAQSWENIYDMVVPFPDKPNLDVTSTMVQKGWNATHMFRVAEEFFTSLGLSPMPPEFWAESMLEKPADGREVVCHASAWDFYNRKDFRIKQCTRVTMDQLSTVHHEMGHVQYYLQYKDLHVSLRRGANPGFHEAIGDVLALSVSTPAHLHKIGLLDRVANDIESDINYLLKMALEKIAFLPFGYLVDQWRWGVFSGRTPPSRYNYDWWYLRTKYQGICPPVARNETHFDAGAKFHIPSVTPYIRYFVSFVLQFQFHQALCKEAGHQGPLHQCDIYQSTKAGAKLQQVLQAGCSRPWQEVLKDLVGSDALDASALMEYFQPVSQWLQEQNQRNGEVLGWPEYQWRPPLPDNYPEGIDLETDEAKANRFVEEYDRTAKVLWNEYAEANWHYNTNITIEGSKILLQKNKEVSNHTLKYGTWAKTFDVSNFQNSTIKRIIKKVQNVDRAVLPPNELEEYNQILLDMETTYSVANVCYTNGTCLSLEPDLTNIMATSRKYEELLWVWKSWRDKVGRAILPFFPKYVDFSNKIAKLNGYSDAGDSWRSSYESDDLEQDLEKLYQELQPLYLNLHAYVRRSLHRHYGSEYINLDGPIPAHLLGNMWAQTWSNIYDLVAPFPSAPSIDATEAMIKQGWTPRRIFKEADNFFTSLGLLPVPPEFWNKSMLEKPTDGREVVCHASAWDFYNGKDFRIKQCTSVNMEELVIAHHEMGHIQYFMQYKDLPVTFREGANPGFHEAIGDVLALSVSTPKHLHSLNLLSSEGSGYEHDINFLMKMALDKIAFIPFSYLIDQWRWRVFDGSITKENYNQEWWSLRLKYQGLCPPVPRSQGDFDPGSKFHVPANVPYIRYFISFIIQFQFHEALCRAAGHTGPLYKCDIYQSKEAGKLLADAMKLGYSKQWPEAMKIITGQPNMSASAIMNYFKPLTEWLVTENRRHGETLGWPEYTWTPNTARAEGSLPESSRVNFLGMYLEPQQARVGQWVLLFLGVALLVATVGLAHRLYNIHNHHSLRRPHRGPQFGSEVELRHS
In short: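 Rat testis enzyme purified to homogeneity, 0.02 pmol/100 µL final, preincubated 15 min at 37 °C with varied inhibitor levels in 50 mM Tris-HCl pH 8.0. N-Cbz-Phe-His-Leu then added to 0.05 mM final and run 15 min. Stopped with 2 M NaOH, His-Leu measured fluorimetrically (ex 365, em 495 nm) against a His-Leu calibration curve. IC50 as mean ± SEM of three independent determinations, each in triplicate.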

Neprilysin = target: T2, Neprilysin (Oryctolagus cuniculus, UniProt P08049); test: Inhibitory activity was tested against neutral endopeptidase
T2 sequence (P08049 whole entry): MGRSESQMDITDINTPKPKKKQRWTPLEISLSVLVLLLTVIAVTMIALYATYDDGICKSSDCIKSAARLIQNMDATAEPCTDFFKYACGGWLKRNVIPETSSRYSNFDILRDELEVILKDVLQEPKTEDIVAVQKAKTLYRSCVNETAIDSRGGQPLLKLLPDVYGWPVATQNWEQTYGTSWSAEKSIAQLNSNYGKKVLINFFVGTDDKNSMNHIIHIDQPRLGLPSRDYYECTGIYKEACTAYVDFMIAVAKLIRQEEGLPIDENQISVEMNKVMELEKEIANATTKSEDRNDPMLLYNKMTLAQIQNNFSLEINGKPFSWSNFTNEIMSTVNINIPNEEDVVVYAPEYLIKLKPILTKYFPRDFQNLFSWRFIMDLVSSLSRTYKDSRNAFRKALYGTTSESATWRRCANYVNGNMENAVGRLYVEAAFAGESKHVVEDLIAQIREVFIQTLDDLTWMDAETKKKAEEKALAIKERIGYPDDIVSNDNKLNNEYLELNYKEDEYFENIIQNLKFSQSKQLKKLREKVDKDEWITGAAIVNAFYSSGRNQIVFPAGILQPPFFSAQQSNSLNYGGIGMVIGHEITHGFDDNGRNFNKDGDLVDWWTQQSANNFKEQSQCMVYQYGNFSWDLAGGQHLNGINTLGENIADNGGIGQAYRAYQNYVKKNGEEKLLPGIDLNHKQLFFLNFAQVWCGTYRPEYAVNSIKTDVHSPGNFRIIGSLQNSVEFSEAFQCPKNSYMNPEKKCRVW
In short: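 Rabbit kidney enzyme purified to homogeneity, 1 pmol/100 µL final, preincubated 15 min at 25 °C with or without rising inhibitor concentrations in 50 mM Tris-HCl pH 7.4. [3H]Tyr-D-Ala2-Leu-enkephalin then added to 20 nM final and run 30 min. Stopped with 0.5 M HCl, tritiated metabolites separated on polystyrene beads. IC50 as mean ± SEM of three independent determinations, each in triplicate.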

Structure (SMILES)	IC50 [1]	IC50 (Neprilysin)
C=C(C)[C@@H]1CC[C@]2(C(=O)N[C@H](C(=O)O)[C@@H](C)CC)CC[C@]3(C)[C@H](CC[C@@H]4[C@@]5(C)CC[C@H](O)C(C)(C)[C@@H]5CC[C@]43C)[C@@H]12	6.3 nM	5.5 nM
CC[C@@H](C)[C@H](S)C(=O)N[C@H](C(=O)N[C@@H](Cc1ccc(O)cc1)C(=O)O)C(C)c1ccccc1 (stereo not given in full)	33 nM	32 nM
CC[C@H](C)[C@H](S)C(=O)N[C@H](C(=O)N[C@@H](Cc1ccc(O)cc1)C(=O)O)C(C)C	1.9 nM	5.3 nM
CC[C@H](C)[C@H](NC(=O)[C@@H](S)C(C)C)C(=O)N1C(C(=O)O)CC2CCCCC21 (stereo not given in full)	28 nM	175 nM
CC[C@H](C)[C@H](NC(=O)[C@@H](S)c1ccccc1)C(=O)N[C@@H](Cc1ccc(O)cc1)C(=O)O	3.5 nM	4.5 nM
CC[C@H](C)[C@H](S)C(=O)N[C@@H](Cc1ccccc1)C(=O)N[C@@H](Cc1ccc(O)cc1)C(=O)O	10 nM	3.5 nM
CC(C)C[C@H](NC(=O)[C@@H](S)Cc1ccccc1)C(=O)N[C@@H](Cc1ccc(O)cc1)C(=O)O	3 nM	2.2 nM
CC(C)(NC(=O)[C@@H](S)CCc1ccccc1)C(=O)N1CCCC1C(=O)O (stereo not given in full)	1.6 nM	46 nM
O=C(O)[C@H](Cc1ccccc1)NC(=O)[C@@H](S)Cc1ccccc1	44 nM	23 nM
CC(C)[C@H](NC(=O)[C@@H](S)Cc1ccccc1)C(=O)N1CCCC1C(=O)O (stereo not given in full)	0.85 nM	24 nM
CC[C@H](C)[C@H](NC(=O)[C@@H](S)Cc1ccccc1)C(=O)N[C@@H](Cc1ccc(O)cc1)C(=O)O	2.5 nM	3 nM
O=C(O)[C@H](Cc1ccc(O)cc1)NC(=O)[C@H](Cc1ccccc1)NC(=O)[C@@H](S)CCc1ccccc1	1.5 nM	20 nM
C[C@H](NC(=O)[C@@H](S)Cc1ccccc1)C(=O)N1CCCC1	150 nM	22 nM
C[C@H](NC(=O)[C@@H](S)Cc1ccccc1)C(=O)O	40 nM	4 nM
CC[C@@H](C)[C@H](NC(=O)[C@@H](S)c1ccccc1)C(=O)N1CCCC1C(=O)O (stereo not given in full)	28 nM	130 nM
CC[C@@H](C)[C@H](NC(=O)[C@@H](S)Cc1ccccc1)C(=O)N1CCCC1C(=O)O (stereo not given in full)	1.7 nM	24 nM
C[C@H](NC(=O)[C@@H](S)Cc1ccccc1)C(=O)N1C(C(=O)O)CC2CCCCC21 (stereo not given in full)	0.4 nM	5.3 nM
O=C(O)[C@H](Cc1c[nH]c2ccccc12)NC(=O)[C@H](Cc1ccccc1)NC(=O)[C@@H](S)Cc1ccccc1	7.9 nM	50 nM
CC(C)[C@H](NC(=O)[C@@H](S)Cc1ccccc1)C(=O)N[C@@H](Cc1ccc(O)cc1)C(=O)O	4 nM	3.6 nM
C[C@H](NC(=O)[C@H](Cc1ccccc1)NC(=O)[C@@H](S)Cc1ccccc1)C(=O)O	7.1 nM	2.3 nM

Structure (SMILES)	IC50 [1]	IC50 (Neprilysin)
CC[C@H](C)[C@H](S)C(=O)N[C@H](C(=O)N1CCC[C@H]1C(=O)O)C(C)C	0.58 nM	190 nM
C[C@H](NC(=O)[C@H](Cc1ccccc1)NC(=O)CS)C(=O)O	220 nM	14 nM
O=C(O)[C@H](Cc1cccc2ccccc12)NC(=O)[C@H](Cc1ccccc1)NC(=O)[C@@H](S)Cc1ccccc1	50 nM	120 nM
CC[C@@H](C)[C@H](NC(=O)[C@@H](S)C(C)C)C(=O)N[C@@H](Cc1ccc(O)cc1)C(=O)O	0.26 nM	1.4 nM
CC[C@@H](C)[C@H](NC(=O)[C@@H](S)C(C)OCc1ccccc1)C(=O)N[C@@H](Cc1ccc(O)cc1)C(=O)O (stereo not given in full)	7.1 nM	4.1 nM
CC[C@H](C)[C@H](S)C(=O)N[C@@H](C)C(=O)N1c2ccccc2CC1C(=O)O (stereo not given in full)	3.3 nM	180 nM
O=C(O)[C@H](CSCc1ccccc1)NC(=O)[C@H](Cc1ccccc1)NC(=O)[C@@H](S)Cc1ccccc1	14 nM	40 nM
CCCC[C@H](NC(=O)[C@@H](S)Cc1ccccc1)C(=O)N[C@@H](Cc1ccc(O)cc1)C(=O)O	4 nM	2.8 nM
O=C(O)[C@H](Cc1ccc(O)cc1)NC(=O)[C@H](Cc1ccccc1)NC(=O)[C@@H](S)Cc1ccccc1	5.6 nM	2.9 nM
O=C(NC1(C(=O)O)CCCC1)[C@H](Cc1ccccc1)NC(=O)[C@@H](S)Cc1ccccc1	30 nM	45 nM
CC(C)[C@H](NC(=O)[C@@H](S)CCc1ccccc1)C(=O)N[C@@H](Cc1ccc(O)cc1)C(=O)O	1.6 nM	10 nM
CC(OCc1ccccc1)[C@H](NC(=O)[C@@H](S)Cc1ccccc1)C(=O)N[C@@H](Cc1ccc(O)cc1)C(=O)O (stereo not given in full)	34 nM	100 nM
C[C@H](NC(=O)[C@@H](S)Cc1ccccc1)C(=O)N1CCCCC1C(=O)O (stereo not given in full)	1.6 nM	9.5 nM
O=C(O)[C@H](COCc1ccccc1)NC(=O)[C@H](Cc1ccccc1)NC(=O)[C@@H](S)Cc1ccccc1	12 nM	50 nM
CC(c1ccccc1)[C@H](S)C(=O)N[C@H](C(=O)N1CCCC[C@H]1C(=O)O)C(C)C (stereo not given in full)	110 nM	180 nM
O=C(O)C1CCCN1C(=O)[C@H](Cc1ccccc1)NC(=O)[C@@H](S)Cc1ccccc1 (stereo not given in full)	1.1 nM	30 nM
C[C@H](NC(=O)[C@@H](S)Cc1ccccc1)C(=O)N1CCC[C@H]1C(=O)O	0.3 nM	3.8 nM
C[C@H](NC(=O)[C@@H](S)CCc1ccccc1)C(=O)N1CCCC1C(=O)O (stereo not given in full)	0.35 nM	20 nM
CC(C)[C@H](NC(=O)[C@@H](S)Cc1ccccc1)C(=O)N1CC(O)CC1C(=O)O (stereo not given in full)	100 nM	63 nM
C[C@H](NC(=O)[C@H](S)Cc1ccccc1)C(=O)N1CCC[C@H]1C(=O)O	25 nM	1.3 nM
